Laboratory results from ChEMBL document CHEMBL5661968, “Antitumor activity of ZSTK474, a new phosphatidylinositol 3-kinase inhibitor” (J Natl Cancer Inst, 2006).
The source made the active and inactive calls. The calls are words filed in the database; no cut-off is given here.

Experiments:
[1] = tested on: MEF; assay: Inhibition of PI3K in platelet-derived growth factor induced mouse MEF cells assessed as reduction in membrane ruffling at 1 uM preincubated with compound for 15 mins followed by induction by immunoprecipitation based liquid scintillation spectroscopic analysis; format: cell-based
In short: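 Murine embryonic fibroblasts treated with or without 1 μM compound for 15 min, stimulated with PDGF (10 ng/mL) for 5 min, fixed in 3% formaldehyde 30 min at room temperature, permeabilized with 0.1% Triton X-100, F-actin stained with TRITC-phalloidin (0.1 μg/mL), viewed by fluorescence microscopy.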

[2] = tested on: OVCAR-3; assay: Induction of apoptosis in human OVCAR-3 cells assessed as increase in apoptotic cells at 10 uM measured after 48 hrs by propidium iodide staining based flow cytometric analysis; format: functional, cell-based
In short: (§1)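 Cells harvested, washed in ice-cold PBS, fixed in 70% ethanol, washed twice in ice-cold PBS, treated with RNase A (500 μg/mL) at 37 °C for 1 h, stained with propidium iodide (25 μg/mL); DNA content read by flow cytometry.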

[3] = tested on: HCT-116; assay: Growth inhibition of human HCT-116 cells measured after 48 hrs by sulforhodamine B assay; format: functional
In short: (§2)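 JFCR39 panel lines were grown in RPMI 1640 with 5% FBS, penicillin and streptomycin at 37 °C in 5% CO2. After 48 h of drug exposure, total cellular protein was measured by sulforhodamine B staining. GI50 was calculated by a previously described method.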

[4] = tested on: U-251; assay: Growth inhibition of human U-251 cells measured after 48 hrs by sulforhodamine B assay; format: functional; in short: as §2
[5] = tested on: NCI-H23; assay: Growth inhibition of human NCI-H23 cells measured after 48 hrs by sulforhodamine B assay; format: functional; in short: as §2
[6] = tested on: OVCAR-3; assay: Growth inhibition of human OVCAR-3 cells measured after 48 hrs by sulforhodamine B assay; format: functional; in short: as §2
[7] = tested on: A549; assay: Antitumor activity against human A549 cells xenografted in nude mouse assessed as inhibition of tumor growth at 400 mg/kg, po administered on day 0 to 13 except for day 3 and 10 measured after 14 days; format: functional, organism-based; conditions: time 14.0 day
In short: (§3)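 Female BALB/c-background nude mice were implanted s.c. with 3 × 3 × 3 mm tumor fragments. At 100–300 mm3 tumor volume (day 0), groups of five were randomized and dosed orally at 400 mg/kg on days 0–13, skipping days 3 and 10. Caliper volume was (L×W2)/2, relative to day 0 (RTV). T/C% on day 14 = 100 × mean treated RTV / mean control RTV.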

[8] = tested on: SF-295; assay: Growth inhibition of human SF-295 cells measured after 48 hrs by sulforhodamine B assay; format: functional; in short: as §2
[9] = tested on: WiDr; assay: Antitumor activity against human WiDr cells xenografted in nude mouse assessed as inhibition of tumor growth at 400 mg/kg, po administered on day 0 to 13 except for day 3 and 10 measured after 14 days; format: functional, organism-based; conditions: time 14.0 day; in short: as §3
[10] = tested on: OVCAR-3; assay: Induction of apoptosis in human OVCAR-3 cells assessed as increase in chromatin condensation at 10 uM measured after 48 hrs by Hoechst 33342 staining based fluorescence microscopic analysis; format: functional, cell-based
In short: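 OVCAR3 cells grown 24 h in RPMI 1640 with 5% FBS, then 48 h with or without 10 μM compound; fixed in 1% glutaraldehyde in PBS at 4 °C for 24 h, stained with 167 μM Hoechst 33342, apoptotic cells scored by fluorescence microscopy.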

[11] = Residual PI3K activity in human A549 cell lysate at 1 uM preincubated with compound for 5 mins followed by [gamma-32p]-ATP addition measured after 20 mins by immunoprecipitation based liquid scintillation spectroscopic analysis relative to control; conditions: A549, 25 min
[12] = tested on: A549; assay: Downregulation of cyclin D1 expression in human A549 cells measured after 3 hrs by immunoblotting analysis; format: functional, cell-based; conditions: dose <= 2.0 µM
In short: (§4)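 A549 cells were lysed in Tris-HCl pH 7.4 buffer with NaF, pyrophosphate, Na3VO4, EDTA, aprotinin, PMSF, 0.5% NP-40 and 0.1% SDS. Lysates were run on SDS-PAGE and blotted to PVDF. Blots were probed with rabbit anti-cyclin D1 polyclonal (1:200), then HRP anti-rabbit IgG, and detected by ECL chemiluminescence.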

[13] = tested on: B16-F10; assay: Antitumor activity against mouse B16-F10 cells implanted in BDF1 mouse assessed as tumor size relative to control (T/C) at 400 mg/kg, po administered daily measured after 14 days; conditions: 336 h
[14] = tested on: St-4; assay: Growth inhibition of human St-4 cells measured after 48 hrs by sulforhodamine B assay; format: functional; in short: as §2
[15] = molecular target: Dual specificity mitogen-activated protein kinase kinase 2 (Homo sapiens) (UniProt P36507); assay: Inhibition of MEK2 phosphorylation at Ser-217/221 residues in human A549 cells measured after 3 hrs by immunoblotting analysis; conditions: dose <= 2.0 µM
Dual specificity mitogen-activated protein kinase kinase 2 (Homo sapiens), sequence (P36507 whole entry): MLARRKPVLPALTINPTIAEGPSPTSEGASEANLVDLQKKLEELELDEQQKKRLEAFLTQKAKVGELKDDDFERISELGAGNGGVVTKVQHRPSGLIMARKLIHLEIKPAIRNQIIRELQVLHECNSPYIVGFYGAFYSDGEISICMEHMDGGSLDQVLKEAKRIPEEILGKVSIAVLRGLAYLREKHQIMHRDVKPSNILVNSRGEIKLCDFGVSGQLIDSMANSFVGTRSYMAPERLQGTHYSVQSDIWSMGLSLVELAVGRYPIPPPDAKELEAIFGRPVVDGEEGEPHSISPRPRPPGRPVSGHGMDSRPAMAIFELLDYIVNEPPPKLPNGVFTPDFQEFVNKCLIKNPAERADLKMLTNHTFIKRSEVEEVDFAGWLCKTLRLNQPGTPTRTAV

[16] = molecular target: Mitogen-activated protein kinase 1 (Homo sapiens) (UniProt P28482); assay: Inhibition of ERK2 phosphorylation at Thr-202/Tyr-204 residues in human A549 cells measured after 3 hrs by immunoblotting analysis; conditions: dose <= 2.0 µM
Mitogen-activated protein kinase 1 (Homo sapiens), sequence (P28482 whole entry): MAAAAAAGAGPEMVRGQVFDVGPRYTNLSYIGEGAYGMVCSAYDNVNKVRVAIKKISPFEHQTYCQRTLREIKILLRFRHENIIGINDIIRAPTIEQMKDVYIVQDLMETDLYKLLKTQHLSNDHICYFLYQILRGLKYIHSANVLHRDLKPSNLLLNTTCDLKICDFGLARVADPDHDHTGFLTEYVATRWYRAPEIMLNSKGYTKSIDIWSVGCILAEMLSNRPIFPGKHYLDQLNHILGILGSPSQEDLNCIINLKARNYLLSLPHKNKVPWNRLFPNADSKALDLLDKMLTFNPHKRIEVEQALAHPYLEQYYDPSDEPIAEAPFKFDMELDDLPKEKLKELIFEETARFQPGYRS

[17] = tested on: ACHN; assay: Growth inhibition of human ACHN cells measured after 48 hrs by sulforhodamine B assay; format: functional; in short: as §2
[18] = Growth inhibition of human BSY1 cells measured after 48 hrs by sulforhodamine B assay; format: functional; conditions: BSY-1; in short: as §2
[19] = tested on: A549; assay: Induction of cell cycle arrest in human A549 cells assessed as accumulation of cells at G1 phase at 10 uM incubated for 24 hrs by propidium iodide staining based flow cytometric analysis
[20] = tested on: DMS-273; assay: Growth inhibition of human DMS-273 cells measured after 48 hrs by sulforhodamine B assay; format: functional; in short: as §2
[21] = tested on: OVCAR-4; assay: Growth inhibition of human OVCAR-4 cells measured after 48 hrs by sulforhodamine B assay; format: functional; in short: as §2
[22] = tested on: HCT-15; assay: Growth inhibition of human HCT-15 cells measured after 48 hrs by sulforhodamine B assay; format: functional; in short: as §2
[23] = tested on: A549; assay: Induction of apoptosis in human A549 cells assessed as increase in apoptotic cells at 10 uM measured after 48 hrs by propidium iodide staining based flow cytometric analysis; format: functional, cell-based; in short: as §1
[24] = tested on: A549; assay: Downregulation of cyclin D1 expression in human A549 cells at 0.5 uM measured after 30 mins by Western blotting analysis; format: functional, cell-based; in short: as §4
[25] = tested on: MKN-45; assay: Growth inhibition of human MKN-45 cells measured after 48 hrs by sulforhodamine B assay; format: functional; in short: as §2
[26] = tested on: B16-F10; assay: Antitumor activity against mouse B16-F10 cells implanted in BDF1 mouse assessed as tumor size relative to control (T/C) at 200 mg/kg, po administered daily measured after 14 days; conditions: 336 h
[27] = molecular target: Mitogen-activated protein kinase 3 (Homo sapiens) (UniProt P27361); assay: Inhibition of ERK1 phosphorylation at Thr-202/Tyr-204 residues in human A549 cells measured after 3 hrs by immunoblotting analysis; conditions: dose <= 2.0 µM
Mitogen-activated protein kinase 3 (Homo sapiens), sequence (P27361 whole entry): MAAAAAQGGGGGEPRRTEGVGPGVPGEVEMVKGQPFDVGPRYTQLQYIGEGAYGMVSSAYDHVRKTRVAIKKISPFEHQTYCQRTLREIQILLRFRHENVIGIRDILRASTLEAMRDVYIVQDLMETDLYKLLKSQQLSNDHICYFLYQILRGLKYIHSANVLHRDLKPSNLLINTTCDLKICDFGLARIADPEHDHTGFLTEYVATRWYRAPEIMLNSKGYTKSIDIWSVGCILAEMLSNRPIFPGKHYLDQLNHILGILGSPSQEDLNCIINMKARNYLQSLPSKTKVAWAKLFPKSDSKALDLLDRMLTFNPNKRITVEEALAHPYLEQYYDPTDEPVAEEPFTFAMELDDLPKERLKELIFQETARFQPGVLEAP

[28] = tested on: A549; assay: Inhibition of AKT phosphorylation at S473 residue in human A549 cells at 0.5 uM measured after 5 mins by Western blotting analysis; format: cell-based

In the case of FC(F)c1nc2ccccc2n1-c1nc(N2CCOCC2)nc(N2CCOCC2)n1 [ZSTK-474], the inhibition [1] is reported as “Active”, the Activity [2] is reported as “Active” and the GI50 [3] is reported as 1510 nM. It also gave a GI50 [4] of 1100 nM, a GI50 [5] of 339 nM and a GI50 [6] of 91.2 nM. The Activity [7] was “Active”, the GI50 [8] was 186 nM and the Activity [9] was “Active”. For the same compound, the Activity [10] was “Active”, the level, % of control at 1 µM [11] was 4.7% and the Activity [12] was “Dose-Dependent Effect”. The T/C at 400 mg/kg [13] was 4.9%, the GI50 [14] was 1700 nM and the inhibition [15] was “inactive”. The inhibition [16] was “inactive”, the GI50 [17] was 407 nM and the GI50 [18] was 93.3 nM. The Activity [19] was “Active”, the GI50 [20] was 224 nM and the GI50 [21] was 182 nM. For the same compound, the GI50 [22] was 513 nM, the Activity [23] was “inactive” and the Activity [24] was “Active”. The GI50 [25] was 288 nM, the T/C at 200 mg/kg [26] was 7.1% and the inhibition [27] was “inactive”. For the same compound, the inhibition [28] was “Active”.
